GalR3 antagonist: antagonists of human GalR3; inhibition, % at 3 µM; HEK293 GalR3-CNG cAMP membrane potential fluorescence; galR3 body fused to GalR1 C-terminus; hit rate 0.44% among 360,000; AID 651719;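 active = inhibition above the screen-wide average plus 3 SD, cut at about 13% in these data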;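 note: forskolin and galanin both at EC90 stimulate the cells; cAMP rise reported by CNG channel membrane potential dye signal; 0% = forskolin plus galanin with DMSO and 100% = forskolin alone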
Target sequence (O60755 1-299 limits assumed): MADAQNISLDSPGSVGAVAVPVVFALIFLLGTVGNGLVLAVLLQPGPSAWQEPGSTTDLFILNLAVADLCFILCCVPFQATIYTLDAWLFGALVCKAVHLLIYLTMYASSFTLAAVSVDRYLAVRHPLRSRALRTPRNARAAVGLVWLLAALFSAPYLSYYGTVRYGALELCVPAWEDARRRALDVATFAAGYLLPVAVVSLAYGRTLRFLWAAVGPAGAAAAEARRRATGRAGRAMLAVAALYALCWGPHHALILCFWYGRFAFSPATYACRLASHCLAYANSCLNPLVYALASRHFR
PG9 binder: binds the HIV-1 gp120 antibody PG9; TR-FRET gp120-PG9 antibody binding; hit rate 0.43% among 360,000; inhibition, % at 6.7 µM; in the data active = inhibition above about 8.5%
NR2E3 ag-1: activates human NR2E3 receptor; Q9Y5X4; CHO-S Gal4-NCOR/VP16-NR2E3 two-hybrid, luciferase; inhibition of corepressor binding, % at 3.98 µM; hit rate 0.35% among 360,000;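 active = inhibition above the mean of all tested compounds plus 3 SD, cut at about 70% in these data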;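 note: 0% = DMSO with NR2E3 transfected cells and 100% = cells lacking NR2E3 construct; higher means lower luciferase signal from less NR2E3 corepressor binding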
Target sequence (Q9Y5X4 whole entry, looked up, the tested form may be a part): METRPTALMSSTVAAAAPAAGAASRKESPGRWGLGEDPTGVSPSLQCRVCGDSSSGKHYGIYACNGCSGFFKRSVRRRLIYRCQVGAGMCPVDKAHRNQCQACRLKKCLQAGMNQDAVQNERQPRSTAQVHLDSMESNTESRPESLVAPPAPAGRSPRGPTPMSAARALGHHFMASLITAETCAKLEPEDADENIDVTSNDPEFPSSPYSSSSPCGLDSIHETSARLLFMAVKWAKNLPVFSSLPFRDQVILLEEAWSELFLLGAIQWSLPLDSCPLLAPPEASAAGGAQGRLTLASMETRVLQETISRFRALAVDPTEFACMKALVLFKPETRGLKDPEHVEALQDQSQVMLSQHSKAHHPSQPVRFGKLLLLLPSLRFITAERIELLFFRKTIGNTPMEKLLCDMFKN
NR2E3 ag-2: NR2E3 (human) agonism; GST-NR2E3/biotin-RetCOR TR-FRET, 1536-well; inhibition of corepressor binding, % at 4.78 µM; hit rate 0.12% among 320,000; AID 2300;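 active = percent inhibition above the cutoff of mean plus 3 SD of all tested compounds, set per screening campaign, cut at about 20% in these data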;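 note: 0% = DMSO wells and 100% = biotin wells as full block of FRET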
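Material – GST-tagged NR2E3 plus biotinylated RetCOR corepressor · Quantity – NR2E3 fusion 1.35 nM · Times – 5 h incubation at 4 °C · Medium – pH 7.5 Tris-based buffer · Technique – TR-FRET, Eu(K)-anti-GST donor, streptavidin-D2 acceptor, ex 340, em 617/671 nm · Benchmarks – high control biotin, low control 0.6% DMSO · Format – 1536-well plates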
NR1D1 modulator: modulators of human Rev-erb alpha DNA binding. hit rate 0.79% among 370,000. Rev-erbα–FITC-DNA binding, fluorescence polarization, 90 min. P20393. activity, % at 10 µM. AID 1259318;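 active = activity above about 14%, limit read from the data; passing the limit was not always enough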;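 note: 0% = DMSO wells with 35 nM protein and 100% = DMSO wells with 750 nM protein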
NR2E3 ag conf: confirmation of human NR2E3 agonists. shares compounds with NR2E3 ag-1. CHO-S mammalian two-hybrid NR2E3-NCOR, luciferase luminescence. inhibition, % at 3.98 µM. hit rate 51% among 2,300;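 active = average inhibition above a cutoff equal to the mean inhibition of all tested compounds plus one SD, cut at about 70% in these data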;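 note: 0% = DMSO in NR2E3 cells and 100% = DMSO in cells lacking NR2E3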
VP16 counter: reduces GAL4-VP16 reporter signal in NR2E3 counterscreen; shares compounds with NR2E3 ag-1; CHO-S GAL4-VP16 luciferase reporter, luminescence; inhibition, % at 3.98 µM; hit rate 29% among 2,300;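 active = mean inhibition above a cutoff equal to the average over all tested compounds plus one standard deviation, cut at about 70% in these data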;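 note: luciferase from a UAS reporter driven by GAL4-VP16 transactivation; 0% = DMSO with VP16-transfected cells and 100% = DMSO with cells lacking VP16; higher means less reporter light so more repression of VP16 activity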
PG9 binder conf: PG9 antibody binding, confirmed. inhibition, % at 6.7 µM. AID 651571. shares compounds with PG9 binder. TR-FRET PG9 antibody binding, biochemical. hit rate 90% among 1,500; in the data active = inhibition above about 9%
PGV04 Ab binding: PGV04 control antibody binding, counter-screen; inhibition, % at 6.7 µM; AID 651604; TR-FRET PGV04 antibody-gp120 binding, biochemical; hit rate 95% among 1,500; shares compounds with PG9 binder; in the data active = inhibition above about 9.5%
GalR3 conf: GalR3 (human) antagonism, confirmation; shares compounds with GalR3 antagonist; HEK293 GalR3 CNG cAMP biosensor, membrane potential fluorescence; galR3 fused to GalR1 carboxy tail; challenged with forskolin and galanin at EC90; inhibition, % at 3 µM; hit rate 59% among 1,600;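 active = inhibition above the primary screen's cutoff, the mean inhibition of all screened compounds plus 3 SD, cut at about 13% in these data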;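 note: 0% = forskolin plus galanin and 100% = forskolin alone with DMSO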
CNG parental: acts as nonspecific agonist in parental HEK-CNG cells; shares compounds with GalR3 antagonist; HEK293-CNG parental cells, cAMP membrane potential fluorescence; normalised: DMSO wells 0%, forskolin wells 100%; AID 652268; hit rate 10% among 1,600; activation, % at 3 µM; in the data active = activation above about 1.3%
* marks the source's active call; other numbers are inactive results; . = no result shown. Shown are actives, neighbours in structure and some others; about 1.8% of the full set was active somewhere.

SMILES	GalR3 antagonist	PG9 binder	NR2E3 ag-1	NR2E3 ag-2	NR1D1 modulator	NR2E3 ag conf	VP16 counter	GalR3 conf	CNG parental	others
CCOC(=O)[C@]12Cc3cc(C)ccc3[C@H]1N(C1CCCCC1)C(=O)c1cc(OC)ccc12	38*	0	95*	.	-2	99*	43	47*	3.3*
C[CH2][Hg][S]c1ccccc1C(=O)O	-7	-3	93*	4	-4	.	.	.	.
CC[C@H](C(N)=O)N1CCCC1=O	.	.	.	.	0	.	.	.	.
COc1cc2c(cc1OC)[C@@H]1C(=O)c3ccc4c(c3O[C@@H]1CO2)C[C@H](C(C)C)O4	98*	-1	96*	0	-1	100*	93*	116*	0
N#CC(C#N)=NNc1ccc(-n2ccc(C(F)(F)F)n2)cc1	74*	0	96*	2	-8	18	68	80*	1
CC1=CC2OC3CC4OC(=O)C=CC=CC(=O)OCCC(C)C(O)C(=O)OCC2(CC1O)C4(C)C31CO1 (centres undefined)	.	.	99*	.	.	100*	99*	.	.
CC(=O)c1cn(Cc2ccccc2F)c2ccccc12	-11	-3	83*	.	1	90*	75*	.	.
C#CCCC[C@@H]1OC(=O)CNC(=O)C([C@@H](C)CC)NC(=O)[C@@H]2CCCN2C(=O)C([C@@H](C)CC)OC(=O)[C@H](Cc2ccccc2)N(C)C(=O)[C@H](C(C)C)NC(=O)C1(C)C (some centres undefined)	-5	-1	3	.	3	.	.	.	.
C[C@@H]1CC[C@H]2[C@@H](C)C(=O)O[C@@H]3O[C@@]4(C)CC[C@@H]1[C@]32OO4	-1	-1	-2	1	5	.	.	.	.
C[C@H]1CCCC(=O)CCC/C=C/c2cc(O)cc(O)c2C(=O)O1	1	0	24	1	-3	.	.	.	.
O=c1[nH]c2ccccc2n1C1CCN(C(CCc2ccccc2)c2nnnn2-c2ccc3c(c2)OCCO3)CC1 (centres undefined)	21*	-2	48	.	1	51	15	17*	0
O=C(NC(Cc1cnc[nH]1)C(=O)O)c1ccccc1 (centres undefined)	13*	-1	2	-2	1	.	.	8	0
CCOc1cccc(CNCCc2c(C)[nH]c3ccc(OC(F)(F)F)cc23)c1O	72*	-1	98*	2	5	90*	71	96*	0
CCC(=O)O[C@H]1CCC2C3CCC4=CC(=O)CC[C@]4(C)C3CC[C@@]21C (some centres undefined)	.	.	.	.	1	.	.	.	.
CC(=O)[O][Hg][c]1ccccc1	.	.	.	.	-4	.	.	.	.
CC(=O)c1cn(Cc2ccccc2C#N)c2ccccc12	90*	-1	75*	2	0	88*	85*	103*	1
C[C@H]1[C@H](O)[C@@H](C)/C=C/C=C/CC/C=C/C=C/C=C/C=C/C(OC2O[C@H](C)[C@@H](O)[C@H](N)[C@@H]2O)CC2O[C@](O)(CC(O)C(O)CCC(O)CC(O)CC(O)CC(=O)O[C@H]1C)CC(O)C2C(=O)O (some centres undefined)	.	.	.	.	-1	.	.	.	.
CO[C@H]([C@H](C)/C=C/N(C)C=O)[C@@H](C)C(=O)CC[C@H](C)[C@H](O)[C@H](C)[C@H]1OC(=O)/C=C/C(C)=C/[C@H](O)[C@H](OC)C[C@@H]2C=CC[C@@H](C[C@H](OC)[C@@H](CO)[C@@H](OC)C[C@@H](OC)[C@@H]1C)O2	.	.	.	.	-9	.	.	.	.
C=CC[C@]1(O)CCC2C3CCC4=CC(=O)CCC4=C3C=C[C@@]21C (some centres undefined)	.	.	.	.	-5	.	.	.	.
Cn1c(O)c(C=NCCCCCCCCCCC(=O)O)c(=O)n(C)c1=O	17*	0	14	4	-1	.	.	13*	0
COc1cc2c(cc1OC)[C@H]1C(=O)c3ccc4c(c3O[C@H]1CO2)C[C@@H](C(C)(C)O)O4	-9	1	31	.	-1	.	.	.	.
CCC(=NCCc1c[nH]c2ccccc12)c1c(O)n(C)c(=O)n(C)c1=O	76*	1	73*	6	-2	87*	77*	37*	6.7*
CCOP(=O)(OCC)OCC	-1	-1	-6	0	-3	.	.	.	.
COC1CC(OC2CCC3(C)C(CCC4C3CCC3(C)C(C5=CC(=O)OC5)C(OC(C)=O)CC43O)C2)OC(C)C1OC1OC(COC2OC(CO)C(O)C(O)C2O)C(O)C(O)C1O (centres undefined)	.	.	.	2	.	.	.	.	.
CC(C)(C)OC(=O)NCCCCC(N)[P+](=O)O (centres undefined)	.	.	.	.	-1	.	.	.	.
SMILES	GalR3 antagonist	PG9 binder	NR2E3 ag-1	NR2E3 ag-2	NR1D1 modulator	NR2E3 ag conf	VP16 counter	GalR3 conf	CNG parental	others
CC1=CC2OC3CC4OC(=O)C=CC=CC(C(C)O)OCC(O)C(C)CC(=O)OCC2(CC1O)C4(C)C31CO1 (centres undefined)	-4	1	101*	.	-3	100*	99*	.	.
O=C(CN1C(=O)[C@@H](Cc2ccccc2)N=C(c2ccccc2)c2ccccc21)NC1CCCCC1	.	.	.	.	-3	.	.	.	.
NC(=S)c1cn(C2OC(CO)C(O)C2O)c2ncnc(N)c12 (centres undefined)	51*	-1	103*	0	-2	98*	88*	83*	0
COc1cc2c(cc1OC)C1C(=O)c3ccc4c(c3OC1CO2)CC(C(C)C)O4 (centres undefined)	96*	1	102*	.	8	96*	94*	108*	0
N#CCC[C@H]1CC[C@]2(CCCN(Cc3ccccn3)C2)O1	.	.	.	.	9	.	.	.	.
CCN(CC)c1ccc(/C=C2\C(=O)NC(=S)N(c3ccc(OC)cc3OC)C2=O)o1	.	.	-19	-3	.	.	.	.	.

Compound activity: PubChem, several laboratories
